Assay outcomes from PubChem.
The list is not random: actives were taken first. Their share in the collection is about 1.5%.
Statin myotox sup: protects C2C12 myotubes from simvastatin toxicity | ATP luminescence, 48 h; scaled: DMSO 0, geranylgeraniol control 100 | rescue of ATP level, % at 7.49 µM | 330,000 compounds, 0.78% hits;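 active means mean ATP rescue above about 67%, or every replicate alone reaching that limit, limit read from the data, passing the limit was not always enough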;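 further: myotubes were challenged with 10 µM simvastatin during compound exposure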
SUMO Mot1 rescue: SUMOylation pathway inhibition by Mot1-301 growth rescue. growth rescue, % at 18.8 µM. S. cerevisiae Mot1-301 growth rescue, ATP luminescence, 38.5C; percent above DMSO median, 100 means doubled. AID 2716. 320,000 compounds, 1% hits;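 active means every valid replicate shows activation above 250% relative to neutral control wells; inactive means the rest, any valid replicate at or below 250%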;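 further: OY570 slx delta 5 strain wells were the positive control but not used for scaling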
Cneo AK release: Cryptococcus neoformans lysis via adenylate kinase release. C. neoformans lysis, adenylate kinase release luminescence, 4 h; normalised: neutral wells 0, clomiphene wells 100. lysis activity, % at 15 µM. 360,000 compounds, 0.2% hits. AID 651654;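 active means mean lysis activity across replicates of at least 80%, whatever share of replicates individually reach that level; inactive means mean lysis activity below 80%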
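read-out = cell lysis signal | test system = log-phase Cryptococcus neoformans yeast cells | input = cells at 5 × 10^6 per mL | medium = fresh YPD growth medium | signal = luminescent adenylate kinase detection reagent | timing = 4 h at 37 °C static, read 1 h later | dosing = single dose | controls = Clomiphene as positive lysis control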
* hit, by the source's call; / = no result given; + = active, no number.

SMILES	Statin myotox sup	SUMO Mot1 rescue	Cneo AK release
CC(C)CCNc1ncnc2c1nnn2Cc1ccccc1	-4	-5	0
Cc1noc(C)c1NC(=O)Nc1ccc2c(c1)C(=O)N([C@@H](C)CO)C[C@@H](C)[C@@H](CN(C)C(=O)Nc1ccc3c(c1)OCO3)OCCCC[C@@H](C)O2	/	/	1
CC(C)NC(=O)Nc1ccc2c(c1)CC(=O)N([C@H](C)CO)C[C@@H](C)[C@H](CN(C)Cc1ccc3c(c1)OCO3)O2	-20	/	100*
COc1cccc(S(=O)(=O)Nc2ccc3c(c2)C(=O)N(C)C[C@@H](OC)[C@@H](C)CN[C@H](C)CO3)c1	2	/	0
COc1ccc(/C=C(\C#N)c2cc(OC)c(OC)cc2[N+](=O)[O-])cc1	-34	2	-3
CO[C@@H]1CN(C)C(=O)c2ccc(NC(=O)c3cccc(Oc4ccccc4)c3)cc2OC[C@@H](C)NC[C@H]1C	-108	/	-2
COc1ccc(CNc2ncc(-c3ccccc3)n2C)cc1	11	337	0
COc1cc(OC)cc(C(=O)Nc2cccc3nc(C)ccc23)c1	1	92	-1
COc1cccc(S(=O)(=O)Nc2ccc3c(c2)[C@H]2C[C@@H](CC(=O)NC4CCCCC4)O[C@@H](CO)[C@H]2O3)c1	1	/	101*
C[C@H](CO)N1C[C@H](C)[C@@H](CN(C)CC2CCCC2)Oc2ncc(C#Cc3ccncc3)cc2C1=O	103*	/	-1
COc1ccc(C(=O)Nn2c(SCC(=O)NC3CCCC3)nc3ccccc3c2=O)cc1	-14	5	-3
CCNC(=O)[C@@H]1[C@@H](CO)[C@@H]2Cn3c(ccc(-c4ccc(OC)cc4)c3=O)[C@@H]2N1Cc1ccccc1	1	/	-3
CC(=O)N1CCN(C(=O)c2cc3ccccc3o2)CC1	-7	-7	6
O=C(NCC(c1ccco1)N1CCCC1)c1ccc(Cl)cc1 (centres undefined)	92*	124	1
C[C@@H]1CN([C@@H](C)CO)C(=O)c2cccc(NC(=O)C3CCCCC3)c2O[C@H]1CN(C)S(=O)(=O)c1ccc(F)cc1	13	/	4
COc1cc([N+](=O)[O-])cc(/C=N/NC(=O)c2cc(-c3ccccc3)nc3ccccc23)c1O	/	-11	0
Cc1ccc(N(C(=O)c2csnn2)C(C(=O)NC2CCCCC2)c2ccccn2)cc1C (centres undefined)	81*	-7	0
O=C(Nc1ccc(N2CCCC2)c(Cl)c1)c1cccnc1	/	-11	0
O=C(Nc1ccc(-c2nc3ncccc3o2)cc1)c1ccc([N+](=O)[O-])o1	226*	-2	0
COc1ccc(NC(=O)Nc2ccc3c(c2)[C@H]2C[C@H](CC(=O)N(C)C)O[C@@H](CO)[C@H]2O3)cc1	0	/	-16
O=C(C[C@H]1CC[C@@H](NC(=O)c2ccc3c(c2)OCO3)[C@@H](CO)O1)NCc1ccc(F)cc1	6	/	94*
COC(=O)c1ccc2nc3c(cc2c1)[C@@H]1CCN2C(=O)CCC[C@H](C3)[C@H]12	19	/	1
CC(C)NC(=O)Nc1ccc2c(c1)CC(=O)N([C@@H](C)CO)C[C@H](C)[C@@H](CN(C)C(=O)Nc1ccc(C(F)(F)F)cc1)O2	0	/	10
Cc1noc(C)c1S(=O)(=O)Nc1ccc2c(c1)CC(=O)N([C@H](C)CO)C[C@H](C)[C@H](CN(C)S(C)(=O)=O)O2	14	/	0
COc1ccc(C(=O)N2CCC(C(=O)NCc3ccccn3)CC2)cc1	114*	-9	-4
SMILES	Statin myotox sup	SUMO Mot1 rescue	Cneo AK release
C[C@H]1CCCCO[C@@H](CN(C)C(=O)Nc2ccc(F)cc2)[C@@H](C)CN([C@@H](C)CO)C(=O)c2cc(NS(C)(=O)=O)ccc2O1	/	/	0
CN(C)C(CNC(=O)c1cccs1)c1cccnc1 (centres undefined)	-3	50	0
CCC(C)NCCCCOc1ccc(Br)cc1 (centres undefined)	/	33	/
Cc1cc([N+](=O)[O-])cnc1NC(C)c1ccccc1 (centres undefined)	-3	330*	5
CCOC(=O)c1ccc(Oc2c(C)oc3c(CN4CCN(C)CC4)c(O)ccc3c2=O)cc1	/	357*	2
COc1cnc(-c2ccccn2)nc1Sc1ccc(Cl)cc1	-3	-28	5
COc1cc(S(=O)(=O)Nc2cccc3cn[nH]c23)c(OC)cc1C	1	-1	0
COc1ccc([Si](C)(C)[C@H]2[C@H](CCn3cc(CCO)nn3)O[C@@]3(C(=O)N(C)c4c(Br)cc(C)cc43)[C@@H]2C)cc1	/	/	-1
COc1cccc(C(=O)N2C[C@H]3[C@@H](c4ccccc42)[C@H](CO)N3C(C)=O)c1	0	/	-4
COc1ccc(OC)c(NC(=O)CCN2CCN(Cc3ccccc3)CC2)c1	17	-3	1
C[C@@H]1CN([C@H](C)CO)C(=O)c2cc(C#CC3CCCC3)cnc2O[C@H]1CN(C)C(=O)Nc1ccccc1	-1	/	4
C[C@H]1CN([C@@H](C)CO)C(=O)Cc2cc(NS(=O)(=O)c3ccc(Cl)cc3)ccc2O[C@H]1CN(C)C(=O)Nc1ccccc1	25	/	1
CCOC(=O)NCc1ccc2[nH]c(C)cc2c1	-5	-9	136*
CNC[C@@H]1Oc2ccc(NS(=O)(=O)c3c(C)noc3C)cc2CC(=O)N([C@@H](C)CO)C[C@H]1C	-14	/	-3
O=C(C[C@@H]1CC[C@@H](NC(=O)c2ccccc2)[C@H](CO)O1)NCc1ccc(Oc2ccccc2)cc1	-5	/	-1
CCC(=O)Nc1ccc2c(c1)C(=O)N(C)C[C@@H](OC)[C@H](C)CN(C(=O)COC)[C@@H](C)CO2	-2	/	0
CO[C@@H](CN(C)S(=O)(=O)c1ccc(F)cc1)[C@H](C)CN(C(=O)Nc1ccccc1F)[C@H](C)CO	19	/	17
COc1cccc(NC(=O)CSc2nnc(-c3cc(-c4ccccn4)nc4ccccc34)o2)c1	83*	4	-9
O=C1CN(C(=O)COC(=O)CCSc2ccccc2Cl)c2ccccc2N1	106*	-2	0
CC(=O)c1ccc(Nc2cc(C)nc3c(C)cccc23)cc1	-51	22	0
CCCC(O)(c1ccc(Cl)cc1)C(CN1CCOCC1)c1ccc(Cl)cc1 (centres undefined)	17	292*	8
COc1cccc(S(=O)(=O)Nc2ccc3c(c2)[C@@H]2C[C@@H](CC(=O)NCc4cccc(F)c4)O[C@H](CO)[C@@H]2O3)c1	5	/	106*
Cc1cccn2c(=O)c3cc(C(=O)NCc4ccco4)c(=N)n(C(C)C)c3nc12	-13	2	-1
c1ccc(-c2sc3ccccc3c2-c2ccc(OCCN3CCCC3)cc2)cc1	-3	298*	0
CO[C@@H]1CN(C)C(=O)c2cc(NC(=O)c3ccccc3F)ccc2OC[C@H](C)N(CC2CC2)C[C@@H]1C	7	/	-31
SMILES	Statin myotox sup	SUMO Mot1 rescue	Cneo AK release
O=C(C[C@H]1C=C[C@@H](NC(=O)Nc2cc(F)ccc2F)[C@H](CO)O1)NCc1ccncn1	-11	/	4
Cc1c(C2(O)CCCCC2)[nH]c2ccc(C(F)(F)F)cc12	-8	301*	-1
CC(C)(C)S(=O)(=O)c1ccc(S(=O)(=O)C(C)(C)C)s1	/	949*	/
COc1cccc(NC(=O)NCCc2ccc(Cl)cc2)c1	9	1	-1
CCC(C)Sc1ccc([C@@H]2[C@@H]3C(=O)N(C)C(=O)[C@@H]3[C@]3(C(=O)OC)CCCCN23)cc1OC (some centres undefined)	1	-13	0
O=C(Cn1c(=O)c2sccc2n(Cc2cccc([N+](=O)[O-])c2)c1=O)NCCc1ccccc1	/	884*	/
COC(=O)c1ccc(NC(=O)Nc2ccc(OC)cc2)cc1	-7	9	-3
